CRFBP-R2 block – blocks CRF-induced signaling of the CRF-BP/CRF-R2 complex; inhibition, % at 11.8 µM; HEK293 CRF-R2/CRF-BP, CRF-induced calcium fluorescence; 350,000 compounds, 0.59% hits; AID 588475;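 active means inhibition of the ligand-induced calcium signal above about 50% at the single tested concentration, limit read from the data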
zfTRPN1 agonist – activates the zebrafish TRPN1 channel; HEK293 zebrafish TRPN1-YFP, Fluo-8 calcium fluorescence; 100% = response to 87 µM carbachol; activation, % at 3 µM; 220,000 compounds, 0.18% hits; AID 1424;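 active means activation above its plate's cutoff, the mean activation of test wells on that plate plus 3 SD, cut at about 19% in these data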;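 further: 0% = DMSO alone and 100% = 87 µM carbachol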
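Assay system: Zebrafish TRPN1-YFP in HEK293 cells | Incubation: Dye loading 1 h at 37 °C, then 30 min room temperature | Measured by: Kinetic Fluo-8 fluorescence, ex 470-495, em 515-575 nm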
TRPML3 agonist – agonists of human TRPML3 channel; activation, % at 3 µM; 220,000 compounds, 0.29% hits; Q8TDD5; HEK293 TRPML3-YFP, Fluo-8 calcium fluorescence; 100% = the carbachol control signal; AID 1448;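 active means activation above its plate's cutoff, the mean activation of the plate's test wells plus 3 SD, cut at about 12% in these data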;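 further: 0% = DMSO only wells and 100% = carbachol wells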
Target sequence (Q8TDD5 whole entry, looked up): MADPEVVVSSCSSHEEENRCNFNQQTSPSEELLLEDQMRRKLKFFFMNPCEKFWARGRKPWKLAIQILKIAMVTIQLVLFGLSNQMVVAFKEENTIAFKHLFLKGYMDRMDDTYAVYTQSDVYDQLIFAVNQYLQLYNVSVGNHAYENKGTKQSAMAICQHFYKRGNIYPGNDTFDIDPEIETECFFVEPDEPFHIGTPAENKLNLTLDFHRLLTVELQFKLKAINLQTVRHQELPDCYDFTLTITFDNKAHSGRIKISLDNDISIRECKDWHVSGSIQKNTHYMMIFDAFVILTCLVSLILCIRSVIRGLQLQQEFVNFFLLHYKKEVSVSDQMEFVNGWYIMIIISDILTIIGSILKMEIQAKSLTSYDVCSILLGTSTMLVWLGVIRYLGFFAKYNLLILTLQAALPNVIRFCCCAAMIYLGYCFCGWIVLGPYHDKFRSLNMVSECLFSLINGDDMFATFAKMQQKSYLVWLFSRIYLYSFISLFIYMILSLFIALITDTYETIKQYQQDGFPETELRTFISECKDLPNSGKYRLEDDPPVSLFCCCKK
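Test system: HEK293 cells stably carrying human TRPML3-YFP; Doses: single dose, 3 µM final nominal compound, 0.3% DMSO final; Schedule: dye loading 1 h 37 °C then 30 min ambient, 125 s read; Technique: Fluo-8 calcium fluorescence; Benchmarks: high control carbachol 87 µM, low control DMSO.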
CRFR2-BP ag – CRF-BP/CRF-R2 complex agonism | HEK293 CRF-R2/CRF-BP, calcium dye fluorescence (FLIPR); percent of saturating CRF peptide response | activation, % at 13.2 µM | 350,000 compounds, 0.46% hits | AID 588473;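 active means activation of at least 50%, plus an integration ratio under a set limit after plate pattern correction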;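 further: plate controls were neutral control wells without compound for no effect and CRF at EC100 for full effect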
TRPN1 counter – activates zebrafish TRPN1, counter-screen for TRPML3 agonists; 310 compounds, 10% hits; HEK293 zebrafish TRPN1-YFP, Fluo-8 calcium fluorescence; scaled: carbachol wells 100%, DMSO wells 0%; shares compounds with TRPML3 agonist; activation, % at 3 µM;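 active means mean activation over replicates above a set limit taken from the earlier TRPN1 channel primary screen, cut at about 19% in these data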;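 further: 100% = carbachol and 0% = 0.3% DMSO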
TRPML3 ag conf – confirmation of human TRPML3 channel agonists | HEK293 TRPML3-YFP, Fluo-8 calcium fluorescence; 100% set by carbachol, 0% by DMSO | activation, % at 3 µM | 310 compounds, 80% hits | shares compounds with TRPML3 agonist;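 active means activation above a set limit derived from the earlier primary screen, cut at about 12% in these data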
The depositor's hits bear a star; x = no result given. Most compounds without a hit are left out; they make up all but 1.2% or so of the library.

SMILES | CRFBP-R2 block | zfTRPN1 agonist | TRPML3 agonist | CRFR2-BP ag | TRPN1 counter | TRPML3 ag conf
O=C1c2ccccc2-c2onc3ccc(N4CCCC4)c1c23 | -52 | 18 | 14* | 83* | 51* | 39*
Cc1cccc(C)c1-n1nnnc1S(=O)(=O)Cc1ccccc1Cl | 19 | 1 | 26* | 19 | 0 | 14*
CC1C(=O)C(C)C(c2ccc(Br)cc2)NC1c1ccc(Br)cc1 (stereo not given) | 32 | x | x | 3 | x | x
Cc1nn(C)cc1-c1cc(C(=O)O)c2ccccc2n1 | -39 | -1 | 1 | 1 | x | x
COc1ccc(C)cc1NC(=O)CN1CCN(c2ccccn2)CC1 | 0 | x | x | 0 | x | x
CC(Oc1ccccc1)C(=O)Nc1ccc(C(N)=O)cc1 (stereo not given) | 3 | -1 | 0 | 9 | x | x
Cc1ccc(S(=O)(=O)c2c(C)nn(C(C)(C)C)c2OC(=O)C(C)(C)C)cc1 | -18 | 4 | 46* | 7 | 5 | 39*
Cc1cccc(NC(=O)CCC(=O)N/N=C/c2ccco2)c1C | 3 | -1 | -1 | 1 | x | x
CN(C)c1ncc(S(=O)(=O)c2ccccc2)c(-c2ccc(Cl)cc2Cl)n1 | 31 | 0 | 58* | 0 | -1 | 82*
Cc1cc(C(C)(C)C)oc1C(=O)N(CC(=O)NC1CCCC1)Cc1ccccc1Cl | -25 | 3 | 33* | 1 | 2 | 34*
C[N+](C)(C)C/C=C1/COCO1 | -15 | 8 | 52* | 8 | 14 | 40*
CCn1c(SCC(=O)N2CCN(c3ccccc3)CC2)nnc1-c1ccncc1 | x | 0 | 1 | x | x | x
O=[N+]([O-])c1ccc(S(=O)(=O)Nc2ccncc2)cc1 | -5 | x | x | 3 | x | x
CC(C)[C@H](NS(=O)(=O)c1ccc2c(c1)OCCO2)C(=O)OCC(=O)Nc1cccc(Cl)c1Cl | -70 | 0 | 20* | 2 | 1 | 33*
CCN(CC)c1ccc2cc(/C(N)=N/NC(=O)c3cccs3)c(=O)oc2c1 | x | 11 | 5 | x | x | x
CC1CCN(S(=O)(=O)c2ccc(C(C)C)cc2)CC1 | -257 | 2 | 68* | 90* | 8 | 118*
CC1CCN(S(=O)(=O)c2ccc3ccccc3c2)CC1 | -19 | 0 | 22* | 1 | 0 | 43*
CC1CCN(S(=O)(=O)c2ccc(Br)s2)CC1 | -21 | -1 | 20* | -1 | -2 | 19*
COc1ncnc2c1NC1=C(S2)C(=NCCC(=O)O)CC(C)(C)C1 | 0 | 1 | 0 | 11 | x | x
COC(=O)c1[nH]c2c(c1C)C(=O)CC(c1cccs1)C2 (stereo not given) | 5 | 1 | 26* | -2 | 0 | 0
O=C(Nc1ccncc1)Nc1ccc(F)c(Cl)c1 | -16 | 7 | 12* | 1 | 10 | 9
CCOc1ccc(-c2ccc(SCC(=O)NCC3CCCO3)nn2)cc1 (stereo not given) | -3 | -2 | 1 | -2 | x | x
O=C(C1Cc2ccccc2CN1S(=O)(=O)c1ccc(F)cc1)N1CCCCC1 (stereo not given) | -21 | 1 | 64* | 31 | 4 | 127*
O=C(CCNC(=O)c1ccco1)Nc1ccccc1 | 10 | x | x | -1 | x | x
COc1cc(CCC(=O)NNC(=O)c2ccc(Cl)cc2)cc(OC)c1OC | 12 | x | x | 0 | x | x
CCOC(=O)c1c(NC(=O)c2ccco2)sc(C(=O)N2CCCC2)c1C | 0 | 2 | 1 | 0 | x | x
COc1ccc(CNC(=O)CN(C)S(=O)(=O)c2ccc(Br)s2)cc1 | 0 | x | x | 0 | x | x
O=C(O/N=C1\CCCCC1c1ccc([N+](=O)[O-])cc1[N+](=O)[O-])c1c(F)cccc1F (stereo not given) | 13 | -2 | 57* | 0 | -2 | 6
N#CC1=C(N)Oc2cc(O)c(Cl)cc2C1c1cccnc1 (stereo not given) | -20 | x | x | 22 | x | x
